In the library only some 4.4% were active in any assay of this set; here they are far more common.
AHR act – AHR activators, primary screen, cell-based, luminescence, luciferase reporter, human. AID 2796, 2010. AHR-responsive luciferase reporter cells. Aryl hydrocarbon receptor (Homo sapiens), P35869. hit rate 2.5% among 320,000. activation, % at 5 µM; in the data active = activation above about 47%;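 also: 0% = vehicle wells and 100% = reference agonist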
AI-2 QS mod – Vibrio harveyi AI-2 quorum sensing modulators, primary screen, JMH597 strain, luminescence/OD600 ratio; Vibrio harveyi JMH597 AI-2 luminescence/OD600 ratio, 9 h; stronger effect = lower value; strain lacks LuxN and CqsS sensors; 0 = neutral-control median; activity change, % at 7.5 µM; hit rate 0.4% among 300,000; in the data active = activity change below about -75%, passing the limit was not always enough;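 also: luminescence divided by OD600 gain over 9 h not by final OD600 alone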
Tb MetRS inh – T. brucei MetRS inhibitors, primary screen, biochemical, luminescence; hit rate 0.4% among 360,000; purified T. brucei MetRS, ATP depletion, Kinase-Glo luminescence; inhibition, % at 11.9 µM;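 active = inhibition above a per-plate cutoff of the control wells' mean inhibition plus 3 SD, cut at about 5.5% in these data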;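 also: 0% = DMSO wells median and 100% = median of wells with control inhibitor compound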
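Material: T. brucei methionyl-tRNA synthetase, purified; reagent: substrates ATP, L-methionine and bulk Escherichia coli tRNA; dosing: 11.9 µM single point; timing: 15 min plus 2 h at 25 °C; detection: luminescence of leftover ATP; evaluation: % inhibition; control set: DMSO-only wells as low control; replicates: singlicate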
MsrA inhibitor – bovine MsrA enzyme inhibitors, primary screen, biochemical, absorbance, HTS | AID 651718, 2012 | hit rate 0.75% among 360,000 | inhibition, % at 15.5 µM | purified bovine MsrA, absorbance read-out;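 also: 0% = vehicle wells with enzyme and 100% = reference inhibitor wells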
MsrA act – bovine MsrA enzyme activators, primary screen, biochemical, absorbance, HTS; purified bovine MsrA, absorbance read-out; activation, % at 10.6 µM; hit rate 0.3% among 360,000; AID 602163, 2012; in the data active = activation above about 7.5%;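 also: 0% = vehicle and 100% = reference activator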
m5-HT2A agonist – mouse Htr2a agonists via beta-arrestin recruitment, primary screen, cell-based, luminescence | 5-hydroxytryptamine receptor 2A (Mus musculus), P35363 | CHO-K1 mHTR2A beta-arrestin complementation; percent of 30 µM serotonin response | activation, % at 7.6 µM | hit rate 0.66% among 360,000 | AID 624169, 2012;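 active = activation above a run cutoff, the mean activation of all tested compounds plus 3 SD, cut at about 14% in these data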;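 also: 0% = plate median of compound wells and 100% = 30 µM serotonin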
Target sequence (P35363 whole entry, looked up): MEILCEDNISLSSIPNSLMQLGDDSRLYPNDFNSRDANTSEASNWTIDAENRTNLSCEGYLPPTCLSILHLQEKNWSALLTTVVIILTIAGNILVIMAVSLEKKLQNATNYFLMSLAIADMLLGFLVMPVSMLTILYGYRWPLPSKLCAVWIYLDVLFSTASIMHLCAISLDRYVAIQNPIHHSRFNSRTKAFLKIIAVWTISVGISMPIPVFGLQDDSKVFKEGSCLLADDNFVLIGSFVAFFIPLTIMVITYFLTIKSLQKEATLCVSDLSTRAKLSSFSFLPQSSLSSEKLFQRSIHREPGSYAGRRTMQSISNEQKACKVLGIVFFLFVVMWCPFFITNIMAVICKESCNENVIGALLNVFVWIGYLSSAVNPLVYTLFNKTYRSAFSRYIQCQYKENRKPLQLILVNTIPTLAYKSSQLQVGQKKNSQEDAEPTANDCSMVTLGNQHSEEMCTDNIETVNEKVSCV
MsrA conf – bovine MsrA inhibitors, retest, confirmation, biochemical, absorbance, HTS | shares compounds with MsrA inhibitor | AID 651822, 2012 | hit rate 41% among 2,300 | inhibition, % at 15.5 µM | purified bovine MsrA, absorbance read-out;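 also: coupled to thioredoxin reductase with NADPH and selenocystamine and DMSO as substrate; 0% = vehicle only and 100% = full effect of reference inhibitor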
* hit, by the source's call; ? = inconclusive; nt = no result shown. Rule as the data show it, unless noted: active = inhibition above about 4.5%; inactive = the rest.

SMILES	AHR act	AI-2 QS mod	Tb MetRS inh	MsrA inhibitor	MsrA act	m5-HT2A agonist	MsrA conf
Clc1ccccc1/C=C/C=N/Nc1nc(N2CCOCC2)nc(N2CCOCC2)n1	4	9	-1	5.3*	-2	-5	4
CCOc1ccc(C(=O)Nc2ncn[nH]2)cc1	23	nt	0	-1	-4	0	nt
CCOC(=O)/C(C#N)=C1/C=CN(Cc2ccccc2)C=N1	-1	20	0	7.4*	-5	0	5.7*
COc1ccc(/C=N/Nc2cn[nH]c(=O)c2Cl)cc1	5	20	0	5.4*	-8	-1	5.9*
N#Cc1c(/N=C/c2ccc(-c3ccc(C(=O)O)c(Cl)c3)o2)sc2c1CCCC2	1	nt	0	7.0*	-3	9	4
COC(=O)c1ccc(-c2cccc(CN3CCN(c4ncc(Cc5ccccc5)cn4)CC3)c2)cc1	nt	nt	nt	2	nt	nt	nt
CCOC(=O)C1=C(O)/C(=C/c2ccc(OCC(=O)O)c(OCC)c2)SC1=Nc1ccc(C)cc1	5	-4	-1	4	-4	-1	nt
Oc1[nH]c2ccccc2c1C=Nc1ccccc1	22	-1	0	5.1*	-3	-1	2
N=c1occ(C(=O)c2cc(F)ccc2O)cc1C(=O)NC1CCCCC1	39	20	1	4.9*	-2	1	0
CCN1C(C(=O)Nc2cc(C)on2)=C(O)c2ccccc2S1(=O)=O	2	-1	-1	5.1*	-5	11	2
Fc1ccc(/C=C/c2nnc(-c3cccs3)o2)cc1	-5	2	-1	5.2*	-5	-6	2
CN(C)/C=N/c1ncc(C(=O)c2ccccc2)s1	1	-2	-1	5.6*	-6	1	4.7*
Cc1onc(-c2ccccc2)c1C(=O)NCC1CCN(C(=O)C(=O)c2cccs2)CC1	nt	nt	nt	0	nt	nt	nt
CN(C)c1ccc(/C=N/NC(=O)c2ccco2)cc1	29	2	-1	4.7*	-3	1	5.1*
CNS(=O)(=O)c1cccc(C(=O)OCC(=O)Nc2ccc(OC)cc2[N+](=O)[O-])c1	-1	25	1	6.0*	-4	2	1
N#C/C(=N\O)c1nc2ccccc2s1	3	35	0	4.7*	-7	-3	3
COC(=O)N/N=C\c1ccccc1OC/C=C/c1ccccc1	nt	26	0	0	-3	-9	nt
Cc1cc(C)c(C)c(S(=O)(=O)N2CCCN(C)CC2)c1C	-2	21	0	1	-4	5	nt
COc1ccc(C2=NS(=O)(=O)N(C)C(C(=O)NCc3ccccn3)=C2)cc1	2	-2	0	4.7*	-1	4	3
O=C(O)C(Cc1ccccc1)Nc1ccc([N+](=O)[O-])cc1[N+](=O)[O-] (centres undefined)	4	11	0	3	-2	3	nt
COc1ccc([N+](=O)[O-])c(S(=O)(=O)c2ccccc2)n1	-3	?	1	1	-5	-7	nt
O=C1OC(c2ccccc2)=N/C1=C\N1CCCCC1	37	24	0	5.7*	-2	0	6.9*
Cc1cc(=O)oc2c(O)c(O)ccc12	nt	nt	-1	1	-2	-3	nt
CCc1noc(C)c1C(=O)N1CC(C)SC1=Nc1ccc(Cl)cc1 (centres undefined)	7	nt	-1	-2	-4	-2	nt
O=C(/C(C=Nc1ccc(Br)cc1)=C(/O)c1ccco1)C(F)(F)F	9	-10	1	4.8*	-4	-6	3
SMILES	AHR act	AI-2 QS mod	Tb MetRS inh	MsrA inhibitor	MsrA act	m5-HT2A agonist	MsrA conf
COc1ccccc1C(=O)NCC(c1cccs1)N1CCc2ccccc21 (centres undefined)	6	11	-1	3	-6	-1	nt
O=C(/C=C/c1ccc(Br)cc1)NCc1cccs1	18	-31	0	0	-1	-2	nt
O=C(NCC1CCOCC1)C1CCC(=O)N(Cc2cccc(C(F)(F)F)c2)C1 (centres undefined)	-1	9	0	-1	-3	-7	nt
CCN(CC)c1ccc(/C=N/NC(=O)CNC(=O)/C=C/c2ccco2)cc1	14	11	0	6.3*	-12	-4	8.0*
CCOc1cc(/C=C/c2nc3ccccc3c(=O)[nH]2)ccc1O	16	-3	0	1	1	11	nt
Cc1ccccc1Nc1nc(N)nc(CSc2nnnn2-c2ccccc2)n1	5	11	0	0	-1	-2	nt
COc1ccccc1CNC(=O)c1ccc(CS(=O)(=O)c2ccc(C)cc2)o1	4	20	0	0	-3	2	nt
CC1=CC(=C(C#N)C#N)C=C(C)N1CCN1CCNCC1	0	43	0	6.5*	-6	-7	7.9*
COc1ccc(N2CCN(C(=O)c3cc(=O)c4ccc(C)cc4o3)CC2)cc1	3	13	-1	1	-5	-8	nt
O=C(N[C@H](Cc1ccccc1)C(=O)N(CCC1=CCCCC1)CC1CC1)[C@H]1O[C@@H](n2ccc(=O)[nH]c2=O)[C@H](O)[C@@H]1O	nt	nt	nt	-1	nt	nt	nt
NC(=S)NN=Cc1nccc2c(C(F)(F)F)cccc12	nt	nt	0	2	-2	5	nt
COC1C(OC(=O)/C=C/C=C/C=C/C=C/C(=O)O)CCC2(CO2)C1C1(C)OC1CC=C(C)C (centres undefined) (tested in a mixture with another compound)	nt	nt	0	8.8*	-5	3	12*
O=[N+]([O-])c1cc(/C=N/Nc2nc3ccccc3[nH]2)c(O)cc1O	25	-63	nt	5.7*	nt	nt	5.0*
CN(C)c1cc[n+](CC(=O)Nc2cccc([N+](=O)[O-])c2)cc1	-3	-44	0	0	-2	-4	nt
N#Cc1c(-c2ccc(Cl)cc2)c(C#N)c(=O)n(N)c1N	6	39	1	4.9*	-4	9	3
Cc1ccn2c(c1)nc(=O)c1cc(S(=O)(=O)N3CCOCC3)ccc12	-2	17	0	0	-4	2	nt
Cc1nonc1C(=O)N/N=C/c1ccc(O)cc1O	14	-88*	1	5.1*	-3	5	3
CC1(C)CC(N2CCOCC2)=CC(=[N+]2CCOCC2)C1	2	2	0	10*	-9	-2	5.5*
C[C@H]1COc2cc(NCCO)ccc2S(=O)(=O)N1	nt	nt	nt	-1	nt	nt	nt
